STAT3 act = activators of IL-6 induced STAT3 signaling; AID 871; U3A cells, IL-6 STAT3-luciferase reporter, luminescence; 100% = signal with IL-6 EC80 alone; activation (% of control), % at 5.6 µM; 190,000 tested, 0.91% active;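 active means activation above the screen-wide mean of compound activation plus 3 SD, cut at about 130% in these data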;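 further: 0% = background luminescence of wells with medium and substrate only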
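Material: STAT3-luciferase reporter U3A cells; Probe or stimulus: IL-6 (33 ng/mL); Incubation: compound pre-incubation 1 h before IL-6, then 6 h stimulation at 37 °C; Technique: luminescence from STAT3-driven luciferase reporter; Evaluation: % activation versus median of IL-6-stimulated wells; Controls: IL-6-only high control.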
APP 5'UTR act = APP 5'UTR luciferase reporter activation; activation, % at 2 µM; SH-SY5Y APP 5'UTR luciferase reporter, luminescence; zero percent = DMSO vehicle wells; 190,000 tested, 1% active;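 active means activation above a set limit, based on mean plus 3 SD of controls, cut at about 140% in these data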
STAT3 inh = inhibitors of IL-6 induced STAT3 signaling; U3A cells, IL-6 STAT3-luciferase reporter, luminescence; host cell line lacks STAT1; inhibition, % at 5.5 µM; 190,000 tested, 0.89% active;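 active means inhibition above the mean inhibition across all screened compounds plus 3 SD, cut at about 44% in these data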;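 further: 0% = DMSO only wells and 100% = 100 µM nifuroxazide control wells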
NF-kB neuron act = NF-kB expression increase, human neuronal cells; NF-kB reporter expression; active compounds read high; fold change at 12.5 µM; 190,000 tested, 1.6% active; AID 1239; in the data active means fold change above about 3.3
STAT1 act = increases IFN-gamma driven STAT1 reporter signal | 200,000 tested, 2.6% active | activation (% of control), % at 5.5 µM | NIH 3T3 STAT1-luciferase reporter, luminescence; 100% = IFN-gamma alone, no compound;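 active means activation above the screen-wide mean activation plus 3 SD, cut at about 130% in these data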;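 further: raw ratio to IFN-gamma control signal so 100% means no change and 0% no light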
STAT1 blocker = inhibitors of IFN-gamma induced STAT1 signaling | NIH 3T3 STAT1-luciferase reporter, luminescence | inhibition, % at 5.5 µM | 200,000 tested, 0.35% active;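 active means inhibition above a set limit, the mean inhibition across all tested compounds plus 3 SD, cut at about 34% in these data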;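 further: 0% = IFN-gamma with DMSO and 100% = IFN-gamma with 300 µM nifuroxazide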
STAT1 activ conf = STAT1 activation, confirmation assay | NIH 3T3 STAT1-luciferase reporter, IFN-gamma potentiation, luminescence; 100% = IFN-gamma EC80 alone, no compound | AID 1262 | activation (% of control), % at 5.7 µM | 1,200 tested, 97% active | shares compounds with STAT1 act;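 active means activation above a set limit carried over from the earlier primary STAT1 screen, cut at about 140% in these data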;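 further: simple ratio to median IFN-gamma plus DMSO wells so 0% means no light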
NFkB act = counter-screen for STAT1 activators: NF-kappaB activation; activation (% of control), % at 5.7 µM; HEK293T NF-kB luciferase reporter, TNF-alpha stimulated, luminescence; 100% = TNF-alpha with vehicle only; shares compounds with STAT1 act; 1,200 tested, 43% active;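 active means activation above the mean of solvent-only control wells plus 3 SD, set per campaign, cut at about 130% in these data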;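 further: TNF-alpha given at a submaximal dose yielding about 80% of full reporter signal; values are well signal over median control so 100% means no change and 0% no light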
STAT3 act STAT1c = counter-screen for STAT1 activators: human STAT3 activation. U3A cells STAT3-luciferase reporter, IL-6, luminescence; cells lack STAT1; 100 = IL-6 alone, no compound effect. 1,200 tested, 46% active. activation (% of control), % at 5.7 µM. AID 1316. shares compounds with STAT1 act;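 active means activation above the solvent-only control well mean plus 3 SD, set per plate batch, cut at about 110% in these data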;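 further: 0% = no luminescence and 100% = median IL-6 plus DMSO wells; higher means more STAT3 reporter activation so hits are non-selective activators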
Starred values were filed as active, the others as inactive; · = no result shown. Hits are enriched below; roughly 4.9% of the tested compounds scored in any of these assays.

SMILES	STAT3 act	APP 5'UTR act	STAT3 inh	NF-kB neuron act	STAT1 act	STAT1 blocker	STAT1 activ conf	NFkB act	STAT3 act STAT1c
Cc1nc(-c2ccc(NC(=O)c3ccccc3C)cc2)cs1	89	120	17	5.1*	159*	-68	178*	125	94
COC(=O)Cn1c(=NC(=O)c2ccc([N+](=O)[O-])s2)sc2cc(Br)ccc21	112	1	-12	1.2	99	1	·	·	·
CCc1nnc(NC(=O)c2ccc3ccccc3n2)s1	127	103	-22	3.8*	153*	-56	176*	120	157*
Cc1cccc(-c2nc(C#N)c(NC3CCCCC3)o2)c1	108	136*	-9	2.8	156*	-62	174*	132	118*
CCOC(=O)c1sc(NC(=O)C2C3C=CC(C3)C2C(=O)O)nc1C (stereo not drawn)	101	-10	-2	2.1	100	2	·	·	·
CC(C)Oc1ccc(C(=O)NC2(C(F)(F)F)NC(=O)N(CCCc3ccccc3)C2=O)cc1 (stereo not drawn)	104	-10	-4	0.75	116	-18	·	·	·
O=C(/C=C/c1ccco1)Nc1ccccn1	88	73	14	3.2	152*	-58	177*	118	103
COc1ccc(C(=O)/C=C/Nc2cccc(C)n2)cc1OC	101	36	1	4.1*	171*	-86	209*	130	108
COc1cc([N+](=O)[O-])cc2sc(NC(=O)c3c(F)cccc3F)nc12	93	14	17	1.2	104	-6	·	·	·
O=C(Nc1cccnc1)c1cc2c(ccc3ccccc32)o1	80	220*	27	5.3*	177*	-85	260*	144*	111*
Cc1ccc(C2=NN(S(C)(=O)=O)C(c3ccc4c(c3)OCO4)C2)cc1 (stereo not drawn)	109	139*	-14	10*	211*	-125	256*	141*	140*
COc1ccc(OCC(=O)N/N=C(\C)CC(=O)Nc2cccc([N+](=O)[O-])c2)cc1	99	-13	4	1	97	2	·	·	·
N#CCCN(C(=O)COC(=O)c1ccc(CNS(=O)(=O)c2ccc(F)c(Cl)c2)cc1)c1ccc(F)cc1	100	-14	0	1	105	-5	·	·	·
Nc1nc2ccccc2n1/N=C/c1ccc(-c2ccccc2)o1	84	94	22	1.7	155*	-61	160*	121	99
O=C(CNC(=O)c1ccc(S(=O)(=O)N2CCCC2)cc1)N/N=C/c1ccco1	98	10	4	1.2	97	2	·	·	·
c1ccc2c(c1)oc1c(Nc3ccc4c(c3)OCO4)ncnc12	101	80	2	2.2	158*	-63	202*	142*	110
O=C(Nc1ccc(-c2nc3ccccc3o2)cc1)c1cccnc1	88	45	18	2.6	166*	-72	185*	146*	98
Cc1cc(C(F)(F)F)nc(-n2cc(-c3cccc(N)c3)nn2)n1	87	2	25	1	105	-7	·	·	·
COc1cccc(CC(NC(C)=O)C(=O)NC2CCN(S(=O)(=O)c3ccc(NC(C)=O)cc3)CC2)c1 (stereo not drawn)	104	0	-3	1.1	103	-5	·	·	·
CC(=O)NN1C(=O)/C(=C/c2ccc(C(C)C)cc2)SC1=S	103	-20	-3	1.2	104	-5	·	·	·
Cc1cc(/C=C2/NC(=O)N(c3ccccc3)C2=O)c(C)n1-c1cccnc1	112	86	-10	1.2	151*	-58	192*	132	119*
Cc1ccc2nc(NC(=O)Cc3cccs3)sc2c1	84	94	25	3.7*	154*	-58	180*	137*	87
CC1=C(OC(=O)C(C)(C)C)C(C)(C)C(c2ccccc2)OC1=O (stereo not drawn)	106	-15	-10	0.93	98	2	·	·	·
c1ccc2c(c1)CCN(c1nc3cc4c(cc3s1)OCO4)C2	86	151*	22	12*	180*	-88	261*	136*	107
Cc1cccc(NC(=O)NNC(=O)c2sccc2-n2cccc2)c1	109	83	-8	1.2	102	-2	·	·	·
SMILES	STAT3 act	APP 5'UTR act	STAT3 inh	NF-kB neuron act	STAT1 act	STAT1 blocker	STAT1 activ conf	NFkB act	STAT3 act STAT1c
CN(C)/C=C1\C(=O)N(c2ccc([N+](=O)[O-])cc2)N=C1c1ccccc1	118	31	-9	1.1	184*	-92	173*	126	120*
CCn1c(=O)[nH]c2cc(C(=O)Nc3cc(C)cc(C)c3)ccc2c1=O	81	11	26	1.2	94	4	·	·	·
CC(C)CCN1CCN(CCCn2cccn2)CC1CCO (stereo not drawn)	100	-7	4	1.4	100	-2	·	·	·
O=C(CSc1nc2ccccc2o1)Nc1nc2ccccc2s1	131	20	-31	1.1	108	-8	·	·	·
CCCCNc1nc(N)nc(-c2cc(Cl)ccc2O)n1	110	155*	-7	1.6	178*	-89	230*	145*	154*
Clc1ccc2nc(CSc3nncn3-c3ccccc3)cn2c1	98	-15	6	1	93	7	·	·	·
Cc1cc(C(=O)Nc2ccc3c(c2)OCO3)cs1	111	178*	-9	4.5*	157*	-50	168*	122	119*
CCOc1cc(/C=N/NC(=O)c2cc(-c3cccnc3)nc3ccccc23)ccc1O	107	10	0	1.3	96	2	·	·	·
CCOC(=O)c1ccc(N2C(=O)c3n[nH]c(-c4ccco4)c3C2c2cccc([N+](=O)[O-])c2)cc1 (stereo not drawn)	96	7	2	0.41	99	1	·	·	·
O=C(NCC1c2ccccc2CCN1C(=O)CN1C(=O)c2ccccc2C1=O)C1CCCCC1 (stereo not drawn)	105	-7	0	1.1	94	7	·	·	·
Clc1ccc(-c2cn3c(n2)-c2ccccc2C3)cc1Cl	115	166*	-24	9.7*	196*	-105	258*	134*	135*
COc1cc([N+](=O)[O-])ccc1N=Nc1c(N)[nH]n(-c2ccccc2)c1=O	97	1	5	1.1	97	2	·	·	·
C[C@@H]1NC(=O)[C@H](CCCN=C(N)N)NC(=O)c2cc([N+](=O)[O-])cc(I)c2OCC[C@@H](C(=O)NC(CC(=O)O)C(N)=O)NC1=O (stereo partly drawn)	102	-1	-5	1.1	98	3	·	·	·
CC1CCCN(c2ccc([N+](=O)[O-])cc2C(=O)c2ccccc2)C1 (stereo not drawn)	125	-94	-25	3.1	97	4	·	·	·
COCCNCC(=O)N1CCCCCC1	94	5	15	1.2	99	0	·	·	·
O=C(COc1ccc(Cl)cc1[N+](=O)[O-])NC1CCCCC1	88	114	19	·	160*	-65	167*	121	111*

Compound activity as filed in PubChem.
